Test results: ChEMBL document CHEMBL1122416, “An extension of the f-fragment method for the calculation of hydrophobic constants (log P) of conformationally defined systems” (J Med Chem, 1983)

Assay: Partition coefficient (logP)
Format: physicochemical
Conditions: octanol/water
Procedure, shortened: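 Shake-flask partitioning of the neutral amine species between 1-octanol and 0.1 N NaOH. Both phases were analysed by gas chromatography on 10% Apiezon L with 2% KOH on 80-100 mesh Chromosorb WAW. Observed log P was taken from the phase distribution.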

| Structure (SMILES) | logP (read-out: logP) | logP |
| --- | --- | --- |
| N[C@@H]1CC2C[C@@H]1c1ccc(C(F)(F)F)cc12 | 3.21 |  |
| CNC1C2CC[C@H]1c1ccccc12 (stereo in doubt; 13) | 2.37 |  |
| N[C@@H]1CC2C[C@@H]1c1ccccc12 | 2.09 |  |
| CN[C@@H]1CC2O[C@@H]1c1ccccc12 | 0.91 |  |
| N[C@H]1CC2C[C@@H]1c1ccc(C(F)(F)F)cc12 | 2.91 |  |
| CCN[C@H]1CC2C[C@@H]1c1ccccc12 | 2.62 |  |
| N[C@@H]1CC2O[C@@H]1c1ccccc12 | 0.75 |  |
| NC1C2CC[C@H]1c1ccccc12 (stereo in doubt; 17) | 2.13 |  |
| N[C@H]1CC2CC[C@@H]1c1ccccc12 | 2.29 |  |
| N[C@@H]1CC2C[C@@H]1c1cc(C(F)(F)F)ccc12 | 3.19 |  |
| CCN[C@@H]1CC2C[C@@H]1c1ccccc12 | 2.72 |  |
| N[C@H]1CC2O[C@@H]1c1ccccc12 | 0.4 |  |
| CN[C@H]1CC2O[C@@H]1c1ccccc12 | 0.59 |  |
| CN[C@H]1CC2CC[C@@H]1c1ccccc12 | 2.59 |  |
| CN[C@@H]1CC2CC[C@@H]1c1ccccc12 | 2.68 |  |
| CCCN[C@H]1CC2C[C@@H]1c1ccccc12 | 3.13 |  |
| CN[C@@H]1CC2C[C@@H]1c1ccccc12 | 2.41 |  |
| N[C@@H]1CC2CCC1c1ccccc12 (some centres undefined) | 2.32 |  |
| NC1C2CC[C@H]1c1ccccc12 (stereo in doubt; 19) |  | 2.08 |
| N[C@H]1CC2C[C@@H]1c1ccccc12 | 2 |  |
| CCCN[C@@H]1CC2C[C@@H]1c1ccccc12 | 3.3 |  |
| N[C@H]1CC2C[C@@H]1c1cc(C(F)(F)F)ccc12 | 2.85 |  |
| CN[C@H]1CC2C[C@@H]1c1ccccc12 | 2.32 |  |
| CNC1C2CC[C@H]1c1ccccc12 (stereo in doubt; 11) |  | 2.47 |
